ChEMBL document CHEMBL1152866, “Modulation of gene expression via disruption of NF-kappaB signaling by a bacterial small molecule” (Science, 2008)
Calls of active or inactive are those of the source.

How the values were obtained:
[1] = molecular target: T1, Inhibitor of nuclear factor kappa-B kinase subunit alpha (Homo sapiens) (UniProt O15111); test: Inhibition of LPS-induced IkappaBalpha phosphorylation in human THP1 cells measured up to 120 mins by Western blot analysis; assay type: cell-based; conditions: THP-1
T1 sequence (whole entry): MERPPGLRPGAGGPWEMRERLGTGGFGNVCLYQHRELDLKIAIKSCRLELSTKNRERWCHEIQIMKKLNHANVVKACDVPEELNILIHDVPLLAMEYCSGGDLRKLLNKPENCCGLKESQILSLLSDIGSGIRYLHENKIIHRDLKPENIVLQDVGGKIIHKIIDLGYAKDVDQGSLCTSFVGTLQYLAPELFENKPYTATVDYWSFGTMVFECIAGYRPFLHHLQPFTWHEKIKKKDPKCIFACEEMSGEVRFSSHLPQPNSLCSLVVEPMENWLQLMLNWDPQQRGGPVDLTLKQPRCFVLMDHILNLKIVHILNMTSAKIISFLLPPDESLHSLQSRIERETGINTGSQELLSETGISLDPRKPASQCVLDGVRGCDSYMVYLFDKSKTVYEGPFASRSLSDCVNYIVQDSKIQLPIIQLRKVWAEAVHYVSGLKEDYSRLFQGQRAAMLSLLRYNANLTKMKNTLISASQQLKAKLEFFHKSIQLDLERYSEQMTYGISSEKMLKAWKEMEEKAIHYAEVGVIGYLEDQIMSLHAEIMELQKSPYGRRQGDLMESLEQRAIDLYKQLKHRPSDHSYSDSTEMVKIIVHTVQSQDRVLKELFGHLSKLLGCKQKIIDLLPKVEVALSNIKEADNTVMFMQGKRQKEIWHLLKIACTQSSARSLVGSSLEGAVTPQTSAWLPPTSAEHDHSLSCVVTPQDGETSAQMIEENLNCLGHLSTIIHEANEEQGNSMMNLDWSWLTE

[2] = species: Mus musculus; test: Inhibition of LPS-induced IKK activity in mouse BMDM assessed as GST-IkappaBalpha phosphorylation after 5 mins by immunoprecipitation kinase assay
[3] = species: Mus musculus; test: Inhibition of IKK activity in LPS-induced mouse BMDM assessed as reduction in phosphorylation of IkappaBalpha treated 2 hrs after LPS challenge measured up to 120 mins by immunoblot analysis
[4] = species: Mus musculus; test: Effect on IKK activity in LPS-induced mouse BMDM assessed as induction of phosphorylation of CREB treated 2 hrs after LPS challenge measured up to 120 mins by immunoblot analysis
[5] = tested on: BMDM; test: Inhibition of LPS-induced IkappaBalpha mRNA expression in mouse BMDM up to 3 hrs by Northern blot analysis; assay type: functional, cell-based
[6] = tested on: BMDM; test: Inhibition of LPS-induced IFNbeta mRNA expression in mouse BMDM up to 3 hrs by Northern blot analysis; assay type: functional, cell-based
[7] = tested on: BMDM; test: Inhibition of LPS-induced IL-12beta mRNA expression in mouse BMDM up to 3 hrs by Northern blot analysis; assay type: functional, cell-based
[8] = tested on: Macrophage; test: Inhibition of LPS-induced IP-10 mRNA expression in mouse alveolar macrophages after 90 mins by Northern blot analysis; assay type: functional, cell-based
[9] = tested on: Macrophage; test: Inhibition of LPS-induced RANTES mRNA expression in mouse alveolar macrophages after 90 mins by Northern blot analysis; assay type: functional, cell-based
[10] = tested on: Macrophage; test: Inhibition of LPS-induced IRF-1 mRNA expression in mouse alveolar macrophages after 90 mins by Northern blot analysis; assay type: functional, cell-based
[11] = tested on: MEF; test: Inhibition of LPS-induced IkappaBalpha mRNA expression in MEF after 90 mins by Northern blot analysis; assay type: functional, cell-based; conditions: Mus musculus
[12] = tested on: MEF; test: Inhibition of LPS-induced RANTES mRNA expression in MEF after 90 mins by Northern blot analysis; assay type: functional, cell-based; conditions: Mus musculus
[13] = tested on: MEF; test: Inhibition of LPS-induced IP-10 mRNA expression in MEF after 90 mins by Northern blot analysis; assay type: functional, cell-based; conditions: Mus musculus
[14] = tested on: MEF; test: Effect on TNF-induced RANTES mRNA expression in MEF by Northern blot analysis; assay type: functional, cell-based; conditions: Mus musculus
[15] = molecular target: T2, Inhibitor of nuclear factor kappa-B kinase subunit alpha (Mus musculus) (UniProt Q60680); test: Inhibition of TNF-induced IkappaBalpha phosphorylation in mouse MEF up to 120 mins by Western blot analysis
T2 sequence (whole entry): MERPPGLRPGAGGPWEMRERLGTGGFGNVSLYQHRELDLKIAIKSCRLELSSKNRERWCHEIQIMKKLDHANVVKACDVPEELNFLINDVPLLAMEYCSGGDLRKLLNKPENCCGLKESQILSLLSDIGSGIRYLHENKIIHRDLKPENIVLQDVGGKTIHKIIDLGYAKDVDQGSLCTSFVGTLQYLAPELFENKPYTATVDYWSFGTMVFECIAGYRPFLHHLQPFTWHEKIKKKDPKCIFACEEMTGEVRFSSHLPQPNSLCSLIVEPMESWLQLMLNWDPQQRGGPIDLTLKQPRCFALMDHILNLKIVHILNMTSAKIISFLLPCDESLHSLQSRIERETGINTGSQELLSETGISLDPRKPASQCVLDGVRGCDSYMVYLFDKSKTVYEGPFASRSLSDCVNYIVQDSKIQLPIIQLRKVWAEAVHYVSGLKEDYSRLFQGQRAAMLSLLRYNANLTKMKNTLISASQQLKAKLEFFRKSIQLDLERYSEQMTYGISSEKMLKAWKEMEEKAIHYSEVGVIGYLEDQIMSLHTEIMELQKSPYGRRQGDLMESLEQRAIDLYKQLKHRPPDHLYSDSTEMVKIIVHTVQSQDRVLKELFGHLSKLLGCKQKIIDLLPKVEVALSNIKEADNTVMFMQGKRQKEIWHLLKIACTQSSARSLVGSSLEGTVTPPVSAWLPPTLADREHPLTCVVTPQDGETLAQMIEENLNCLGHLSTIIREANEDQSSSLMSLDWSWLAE

[16] = tested on: MEF; test: Inhibition of TNF-induced IkappaBalpha expression in mouse MEF up to 120 mins by Western blot analysis; assay type: functional, cell-based
[17] = molecular target: MAP kinase p38 (Mus musculus) (UniProt P47811+O08911+Q9WUI1+Q9Z1B7); test: Inhibition of TNF-induced p38 phosphorylation in mouse MEF up to 120 mins by Western blot analysis
[18] = tested on: Epithelial cell; test: Inhibition of TNF-induced RelA expression in human bronchial epithelial cells up to 120 mins by Western blot analysis; assay type: functional, cell-based
[19] = tested on: WI-38; test: Induction of apoptosis in TNF-stimulated human WI38 fibroblast assessed as PARP cleavage after 2 hrs by Western blot analysis; assay type: functional, cell-based
Summary of the method: (§1)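 WI38 lung fibroblasts and bronchial epithelial cells were stimulated for 2 hours. The same Western blot was probed for PARP cleavage, total IκBα and phosphorylated IκBα.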

[20] = tested on: Epithelial cell; test: Induction of apoptosis in TNF-stimulated human bronchial epithelial cells assessed as PARP cleavage after 2 hrs by Western blot analysis; assay type: functional, cell-based; summary of the method: as §1
[21] = tested on: PBMC; test: Inhibition of LPS-induced TNF mRNA expression in human PBMC up to 50 uM by Northern blot analysis; assay type: functional, cell-based
[22] = tested on: PBMC; test: Inhibition of LPS-induced IkappaBalpha mRNA expression in human PBMC up to 50 uM by Northern blot analysis; assay type: functional, cell-based
[23] = tested on: Macrophage; test: Inhibition of LPS-induced IL-12beta mRNA expression in mouse alveolar macrophages after 90 mins by Northern blot analysis; assay type: functional, cell-based

Measured: Activity

CCCCCCCCCC(=O)CC(=O)N[C@H]1CCOC1=O
active: [1] | [2] | [3] | [4] | [5] Dose-dependent effect | [6] Dose-dependent effect | [7] Dose-dependent effect | [8] Dose-dependent effect | [9] Dose-dependent effect | [10] Dose-dependent effect | [11] Dose-dependent effect | [12] Dose-dependent effect | [13] Dose-dependent effect | [14] | [15] | [16] | [17] | [18] | [19] | [20] | [21] | [22] | [23] Dose-dependent effect
